# According to ChEMBL document CHEMBL1649396, “Synthesis, biological evaluation of chrysin derivatives as potential immunosuppressive agents” (Eur J Med Chem, 2011):
# pIC50: −log10 of the molar value.
# Assays:
# [1] = test system: T-cell; experiment: Selectivity index, ratio of CC50 for BALB/c mouse T cells to IC50 for immunosuppressive activity in BALB/c mouse T cells; type: functional
# [2] = Immunosuppressive activity in BALB/c mouse T cells assessed as inhibition of anti-CD3/anti-CD28-stimulated cell proliferation after 72 hrs by MTT assay; type: functional, cell-based
# Outline: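 Female BALB/c mouse lymph node cells, 5 × 10⁵/well, stimulated with anti-CD3/anti-CD28 alongside graded compound for 72 h. MTT (4 mg/mL in PBS) was added 4 h before harvest. Formazan was dissolved in DMSO and read at 540 nm.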
# [3] = Cytotoxicity against BALB/c mouse T cells after 48 hrs by MTT assay; type: cell-based, T-cell
# Outline: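 Lymph node cells from female BALB/c mice, 6-8 weeks old and specific-pathogen-free, plated at 5 × 10⁵ cells/well with graded compound for 48 h. Medium was RPMI 1640 with 10% fetal calf serum and penicillin/streptomycin, at 37 °C under 5% CO₂. MTT (4 mg/mL in PBS) was added 4 h before the end. Formazan was dissolved in DMSO and read at OD540. CC50 is the concentration reducing viability to 50%.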
# [4] = test system: K562; experiment: Cytotoxicity against human K562 cells after 48 hrs by MTT assay; type: functional, cell-based; conditions: K562, 48 h
# Outline: (§1)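 Cells seeded at 5 × 10⁵ per well and exposed to a range of compound concentrations for 48 h. MTT (4 mg/mL in PBS) added 4 h before end of incubation. Medium replaced by DMSO to dissolve formazan, absorbance read at 540 nm. Value reported as IC₅₀.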
# [5] = Cytotoxicity against human L02 cells after 48 hrs by MTT assay; type: cell-based; conditions: L02, 48 h; outline: as §1
# [6] = test system: HepG2; experiment: Cytotoxicity against human HepG2 cells after 48 hrs by MTT assay; type: functional, cell-based; conditions: HepG2, 48 h; outline: as §1
# [7] = test system: KB; experiment: Cytotoxicity against human KB cells after 48 hrs by MTT assay; type: functional, cell-based; outline: as §1
# [8] = test system: T-cell; experiment: Immunosuppressive activity in anti-CD3/anti-CD28-stimulated BALB/c mouse T cells assessed as late apoptotic cells at 8 uM after 48 hrs by FACS analysis; type: functional
# Outline: (§2)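 Lymph node cells isolated from naive BALB/c mice, cultured with anti-CD3/anti-CD28 plus compound at 1, 2, 4 or 8 µM for 48 h. Cells were stained with Annexin V-FITC and propidium iodide and analysed by flow cytometry to give apoptotic, necrotic and viable fractions.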
# [9] = test system: T-cell; experiment: Immunosuppressive activity in anti-CD3/anti-CD28-stimulated BALB/c mouse T cells assessed as late apoptotic cells at 4 uM after 48 hrs by FACS analysis; type: functional; outline: as §2
# [10] = test system: T-cell; experiment: Immunosuppressive activity in anti-CD3/anti-CD28-stimulated BALB/c mouse T cells assessed as induction of apoptosis after 48 hrs by FACS analysis; type: functional, cell-based; outline: as §2
# [11] = test system: T-cell; experiment: Immunosuppressive activity in anti-CD3/anti-CD28-stimulated BALB/c mouse T cells assessed as early apoptotic cells at 4 uM after 48 hrs by FACS analysis; type: functional; outline: as §2
# [12] = test system: T-cell; experiment: Immunosuppressive activity in anti-CD3/anti-CD28-stimulated BALB/c mouse T cells assessed as viable cells at 2 uM after 48 hrs by FACS analysis; type: functional; conditions: read-out: Activity; outline: as §2
# [13] = test system: T-cell; experiment: Immunosuppressive activity in anti-CD3/anti-CD28-stimulated BALB/c mouse T cells assessed as viable cells at 1 uM after 48 hrs by FACS analysis; type: functional; conditions: read-out: Activity; outline: as §2
# [14] = test system: T-cell; experiment: Immunosuppressive activity in anti-CD3/anti-CD28-stimulated BALB/c mouse T cells assessed as viable cells at 4 uM after 48 hrs by FACS analysis; type: functional; conditions: read-out: Activity; outline: as §2
# [15] = test system: T-cell; experiment: Immunosuppressive activity in anti-CD3/anti-CD28-stimulated BALB/c mouse T cells assessed as early apoptotic cells at 1 uM after 48 hrs by FACS analysis; type: functional; outline: as §2
# [16] = test system: T-cell; experiment: Immunosuppressive activity in anti-CD3/anti-CD28-stimulated BALB/c mouse T cells assessed as non-viable necrotic cells at 4 uM after 48 hrs by FACS analysis; type: functional; outline: as §2
# [17] = test system: T-cell; experiment: Immunosuppressive activity in anti-CD3/anti-CD28-stimulated BALB/c mouse T cells assessed as non-viable necrotic cells at 2 uM after 48 hrs by FACS analysis; type: functional; outline: as §2
# [18] = test system: T-cell; experiment: Immunosuppressive activity in anti-CD3/anti-CD28-stimulated BALB/c mouse T cells assessed as viable cells at 8 uM after 48 hrs by FACS analysis; type: functional; conditions: read-out: Activity; outline: as §2
# [19] = test system: T-cell; experiment: Immunosuppressive activity in anti-CD3/anti-CD28-stimulated BALB/c mouse T cells assessed as non-viable necrotic cells at 8 uM after 48 hrs by FACS analysis; type: functional; outline: as §2
# [20] = Toxicity in po dosed BALB/c mouse; type: organism-based; conditions: in vivo
# Outline: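 Acute oral toxicity in female SPF BALB/c mice, 6–8 weeks old, by OECD 425 up-and-down procedure. Food withheld 3–4 h before and 1–2 h after dosing. Animals dosed one at a time at 24 h intervals, dose raised after survival and lowered after death, four more dosed after reversal. 35 animals in total. LD₅₀ estimated by maximum likelihood with AOT425StatPgm.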
# [21] = test system: T-cell; experiment: Immunosuppressive activity in anti-CD3/anti-CD28-stimulated BALB/c mouse T cells assessed as early apoptotic cells at 2 uM after 48 hrs by FACS analysis; type: functional; outline: as §2
# [22] = test system: T-cell; experiment: Immunosuppressive activity in anti-CD3/anti-CD28-stimulated BALB/c mouse T cells assessed as early apoptotic cells at 8 uM after 48 hrs by FACS analysis; type: functional; outline: as §2
# [23] = test system: T-cell; experiment: Immunosuppressive activity in anti-CD3/anti-CD28-stimulated BALB/c mouse T cells assessed as late apoptotic cells at 2 uM after 48 hrs by FACS analysis; type: functional; outline: as §2
# [24] = test system: T-cell; experiment: Immunosuppressive activity in anti-CD3/anti-CD28-stimulated BALB/c mouse T cells assessed as non-viable necrotic cells at 1 uM after 48 hrs by FACS analysis; type: functional; outline: as §2
# [25] = test system: T-cell; experiment: Immunosuppressive activity in anti-CD3/anti-CD28-stimulated BALB/c mouse T cells assessed as late apoptotic cells at 1 uM after 48 hrs by FACS analysis; type: functional; outline: as §2
smiles,measurement,setting,value
O=C(COc1cc(O)c2c(=O)cc(-c3ccccc3)oc2c1)Oc1c(Br)cccc1C(=O)O,Ratio CC50/IC50,[1],9.31
same,pIC50,[2],4.39
same,CC50 at 48 h,[3],379 µM
O=c1[nH]cc(F)c(=O)[nH]1 [FLUOROURACIL],pIC50,[4],4.42
same,pIC50,[5],4.25
same,pIC50,[6],5.56
same,pIC50,[7],5.67
O=C(COc1cc(O)c2c(=O)cc(-c3ccccc3)oc2c1)Oc1c(Cl)cccc1C(=O)O,Ratio CC50/IC50,[1],9.45
same,pIC50,[2],4.41
same,CC50 at 48 h,[3],366 µM
COC(=O)c1cc(Br)ccc1OC(=O)COc1cc(O)c2c(=O)cc(-c3ccccc3)oc2c1,Activity,[8],40.95%
same,Activity,[9],38.7%
same,Activity,[10],Dose-dependent effect
same,Activity,[11],3.14%
same,viability at 2 µM,[12],64.2%
same,viability at 1 µM,[13],77%
same,Ratio CC50/IC50,[1],>576.92
same,pIC50,[2],6.11
same,viability at 4 µM,[14],54.5%
same,Activity,[15],3.79%
same,pIC50,[4],6.33
same,pIC50,[5],3.56
same,Activity,[16],3.69%
same,Activity,[17],3.61%
same,viability at 8 µM,[18],50.1%
same,Activity,[19],7.41%
same,LD50,[20],738 mg/kg
same,Activity,[21],2.12%
same,Activity,[22],1.56%
same,Activity,[23],30.09%
same,pIC50,[6],6.21
same,pIC50,[7],6.10
same,Activity,[24],3.56%
same,Activity,[25],15.66%
same,CC50 at 48 h,[3],> 450 µM
COC(=O)c1ccc(Br)cc1OC(=O)COc1cc(O)c2c(=O)cc(-c3ccccc3)oc2c1,Ratio CC50/IC50,[1],18.54
same,pIC50,[2],4.75
same,CC50 at 48 h,[3],326 µM
COC(=O)c1cc(F)ccc1OC(=O)COc1cc(O)c2c(=O)cc(-c3ccccc3)oc2c1,Ratio CC50/IC50,[1],50.08
same,pIC50,[2],5.17
same,CC50 at 48 h,[3],389 µM
COC(=O)c1ccc(C)cc1OC(=O)COc1cc(O)c2c(=O)cc(-c3ccccc3)oc2c1,Ratio CC50/IC50,[1],8.04
same,pIC50,[2],4.51
same,CC50 at 48 h,[3],250 µM
Cc1cccc(OC(=O)COc2cc(O)c3c(=O)cc(-c4ccccc4)oc3c2)c1C(=O)O,Ratio CC50/IC50,[1],8.02
same,pIC50,[2],4.43
same,CC50 at 48 h,[3],298 µM
O=C(COc1cc(O)c2c(=O)cc(-c3ccccc3)oc2c1)Oc1cccc(Br)c1C(=O)O,Ratio CC50/IC50,[1],9.28
same,pIC50,[2],4.38
same,CC50 at 48 h,[3],388 µM
COC(=O)c1cc(Cl)ccc1OC(=O)COc1cc(O)c2c(=O)cc(-c3ccccc3)oc2c1,Ratio CC50/IC50,[1],>116.57
same,pIC50,[2],5.43
same,CC50 at 48 h,[3],> 436 µM
COC(=O)c1ccc(Cl)cc1OC(=O)COc1cc(O)c2c(=O)cc(-c3ccccc3)oc2c1,Ratio CC50/IC50,[1],21.43
same,pIC50,[2],4.91
same,CC50 at 48 h,[3],265 µM
O=C(COc1cc(O)c2c(=O)cc(-c3ccccc3)oc2c1)Oc1cc(Cl)cc(Cl)c1C(=O)O,Ratio CC50/IC50,[1],7.92
same,pIC50,[2],4.36
same,CC50 at 48 h,[3],345 µM
O=C(COc1cc(O)c2c(=O)cc(-c3ccccc3)oc2c1)Oc1cccc(Cl)c1C(=O)O,Ratio CC50/IC50,[1],9.39
same,pIC50,[2],4.41
same,CC50 at 48 h,[3],366 µM
COC(=O)c1cc(C)ccc1OC(=O)COc1cc(O)c2c(=O)cc(-c3ccccc3)oc2c1,Ratio CC50/IC50,[1],11.93
same,pIC50,[2],4.59
same,CC50 at 48 h,[3],306 µM
COC(=O)c1ccccc1OC(=O)COc1cc(O)c2c(=O)cc(-c3ccccc3)oc2c1,Ratio CC50/IC50,[1],9.28
same,pIC50,[2],4.54
same,CC50 at 48 h,[3],265 µM
O=C(COc1cc(O)c2c(=O)cc(-c3ccccc3)oc2c1)Oc1cccc(O)c1C(=O)O,Ratio CC50/IC50,[1],8.83
same,pIC50,[2],4.42
same,CC50 at 48 h,[3],338 µM
O=C(COc1cc(O)c2c(=O)cc(-c3ccccc3)oc2c1)Oc1cccc(F)c1C(=O)O,Ratio CC50/IC50,[1],7.91
same,pIC50,[2],4.40
same,CC50 at 48 h,[3],319 µM
O=c1cc(-c2ccccc2)oc2cc(O)cc(O)c12 [CHRYSIN],Ratio CC50/IC50,[1],9.7
same,pIC50,[2],4.35
same,CC50 at 48 h,[3],428 µM
COC(=O)c1cccc(OC)c1OC(=O)COc1cc(O)c2c(=O)cc(-c3ccccc3)oc2c1,Ratio CC50/IC50,[1],5.34
same,pIC50,[2],4.43
same,CC50 at 48 h,[3],196 µM
O=C(COc1cc(O)c2c(=O)cc(-c3ccccc3)oc2c1)Oc1cc(Br)cc(Br)c1C(=O)O,Ratio CC50/IC50,[1],8.69
same,pIC50,[2],4.34
same,CC50 at 48 h,[3],398 µM
Cc1cccc(C(=O)O)c1OC(=O)COc1cc(O)c2c(=O)cc(-c3ccccc3)oc2c1,Ratio CC50/IC50,[1],7.65
same,pIC50,[2],4.41
same,CC50 at 48 h,[3],299 µM
COC(=O)c1cc(O)ccc1OC(=O)COc1cc(O)c2c(=O)cc(-c3ccccc3)oc2c1,Ratio CC50/IC50,[1],8.94
same,pIC50,[2],4.53
same,CC50 at 48 h,[3],263 µM
